Holding throughout (assay type): functional, cell-based
Assay [1] concerns 1A9. The assay is described as follows: Antitumor activity against human 1A9 cells. The method, boiled down:
(§1)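 SRB growth assay. Stock cultures grown in T-25 flasks in RPMI-1640 with […], 0.25% sodium bicarbonate, 10% FBS and 100 µg/mL kanamycin. Freshly trypsinized cells seeded at 1500-7500 per well, compounds added from DMSO-diluted stock, 3 days culture. Attached cells fixed with cold 50% TCA, stained with 0.4% SRB, bound dye solubilized, absorbance read at 562 nm. EC50 = concentration reducing growth 50%, mean of at least three independent determinations.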

For assay [2], the system named is LNCaP. Description: Antitumor activity against human LNCAP cells. The method, boiled down:
as §1

The test system of assay [3] is KB. The assay is described as follows: Antitumor activity against human KB cells. The method, boiled down:
as §1

Assay [4] is described as follows: Antitumor activity against human KB-VIN cells. Particulars: KBVIN. The method, boiled down:
as §1

Assay [5] relates to A-431. Description: Antitumor activity against human A431 cells. The method, boiled down:
as §1

The test system of assay [6] is A549. Description: Antitumor activity against human A549 cells. The essentials:
as §1

Assay [7] deals with HCT-8. Description: Antitumor activity against human HCT8 cells. The essentials:
as §1

Assay [8] concerns PC-3. Description: Antitumor activity against human PC3 cells. The method, boiled down: as §1
The test system of assay [9] is ZR-75-1. The assay is described as follows: Antitumor activity against human ZR751 cells. The method, boiled down: as §1
The subject of assay [10] is DU-145. Description: Antitumor activity against human DU145 cells. The method, boiled down: as §1
Assay [11] concerns HCT-116. Description: Antitumor activity against human HCT116 cells. The method, boiled down:
as §1

Values after ≈ are worked out from the molar mass of the structure shown.

`CO[C@@H]1CC(=O)[C@@]2(C)[C@@H](CC[C@@H]3[C@@H]2CC[C@@]2(O)C(=O)O[C@@]4(C)[C@H]5C[C@@]6(C)C7C(=O)[C@@]3(OC[C@H]6C(=O)O5)O[C@]724)C1` [PHYSALIN W]: the EC50 (commonly the concentration that produces a half-maximal response) in assay [1] worked out at 9.2 µg/mL (≈ 16.9 µM).

For the compound `CC1=C(C)C(=O)OC([C@](C)(O)[C@]2(O)[C@@H](O)C[C@@]3(O)[C@@H]4C[C@@H](O)[C@@]5(O)[C@@H](O)C=CC(=O)[C@]5(C)[C@H]4CC[C@]23C)C1` (stereo partly specified) [WITHANGULATIN G], the values for the EC50 in assay [1] and in assay [2] were 18.8 µg/mL (≈ 35 µM) and 13.4 µg/mL (≈ 25 µM), respectively.

For `C[C@@]12C[C@H]3OC(=O)[C@@H]1CO[C@]14O[C@]5([C@H]2C1=O)[C@@](O)(CC[C@H]1[C@H]4C[C@H]2O[C@]24CC=CC(=O)[C@]14C)C(=O)O[C@@]35C` [PHYSALIN F], the EC50 in assay [2] came to 1 µg/mL (≈ 1.9 µM); in [3] it was 0.9 µg/mL (≈ 1.71 µM); in [4], 1.9 µg/mL (≈ 3.61 µM); in [5], 1.1 µg/mL (≈ 2.09 µM); in assay [6], 1.3 µg/mL (≈ 2.47 µM); in [7], 1 µg/mL (≈ 1.9 µM). The concentration for a half-maximal effect (EC50) came to 1.1 µg/mL (≈ 2.09 µM) in assay [8] and 0.3 µg/mL (≈ 0.57 µM) in assay [9].

For the compound `C[C@]12C(=O)C=CCC1=CC[C@@H]1[C@@H]2CC[C@]2(O)C(=O)O[C@@]3(C)[C@H]4C[C@]5(C)[C@@H](CO[C@@]16O[C@@]32[C@H]5C6=O)C(=O)O4` [PHYSALIN B], the concentration for a half-maximal effect (EC50) in [2] was found to be 5.3 µg/mL (≈ 10.4 µM); in assay [3], 3 µg/mL (≈ 5.88 µM); in assay [4], 1.3 µg/mL (≈ 2.55 µM); in assay [5], 1.8 µg/mL (≈ 3.53 µM); in [6] it was 5.9 µg/mL (≈ 11.6 µM); in assay [7], 1.5 µg/mL (≈ 2.94 µM). Besides, the values for the 50% effective concentration (EC50) in assay [8] and in assay [9] were 0.9 µg/mL (≈ 1.76 µM) and 2.6 µg/mL (≈ 5.09 µM), respectively.

For the compound `CC1=C(C)C(=O)OC([C@](C)(O)[C@]2(O)C[C@H](O)[C@@]3(O)[C@@H]4C[C@H]5O[C@]56[C@@H](O)C=CC(=O)[C@]6(C)[C@H]4CC[C@@]32C)C1` (stereo partly specified) [WITHANGULATIN B], the concentration for a half-maximal effect (EC50) came out at 1.3 µg/mL (≈ 2.51 µM) in assay [10], 0.2 µg/mL (≈ 0.386 µM) in assay [1], 0.4 µg/mL (≈ 0.771 µM) in [11] and 0.2 µg/mL (≈ 0.386 µM) in [2].

`CO[C@@H]1CC(=O)[C@]2(C)[C@H]3CC[C@@]4(O)C(=O)O[C@@]5(C)[C@H]6C[C@@]7(C)C8C(=O)[C@@](OC[C@H]7C(=O)O6)(O[C@]845)[C@@H]3C[C@H]3O[C@]32C1` [PHYSALIN U]: the EC50 in assay [2] came to 15.9 µg/mL (≈ 28.5 µM); in assay [3], 11.9 µg/mL (≈ 21.3 µM); in assay [4] it was 20 µg/mL (≈ 35.8 µM); in assay [5] it was 13.4 µg/mL (≈ 24 µM); in [6], 16.3 µg/mL (≈ 29.2 µM); in assay [7], 11.1 µg/mL (≈ 19.9 µM). Besides, the EC50 in [8] was 18.1 µg/mL (≈ 32.4 µM); in assay [9], 8.2 µg/mL (≈ 14.7 µM).

Turning to `CO[C@H]1CC(=O)[C@]2(C)[C@H]3CC[C@]4(C)[C@](O)([C@@](C)(O)C5CC(C)=C(C)C(=O)O5)[C@@H](O)C[C@@]4(O)[C@@H]3C[C@H]3O[C@]32C1` (stereo partly specified) [WITHANGULATIN H], the EC50 in assay [1] was 3.7 µg/mL (≈ 6.92 µM); in [11], 9.2 µg/mL (≈ 17.2 µM); in assay [2], 9.6 µg/mL (≈ 18 µM).

With `CO[C@H]1C[C@@](O)([C@@](C)(O)C2CC(C)=C(C)C(=O)O2)[C@@]2(C)CC[C@H]3[C@@H](C[C@H]4O[C@]45[C@@H](O)CCC(=O)[C@]35C)[C@]12O` (stereo partly specified) [WITHANGULATIN C], the results for the EC50 in assay [1], in assay [11] and in assay [2] were 6.5 µg/mL (≈ 12.2 µM), 11.4 µg/mL (≈ 21.3 µM) and 13.9 µg/mL (≈ 26 µM), respectively.

In the case of `C[C@@]12C[C@H]3OC(=O)[C@@H]1CO[C@@]14O[C@]5(C2C1=O)[C@@](O)(CC[C@H]1[C@H]4C[C@@H]2O[C@@]24CC=CC(=O)[C@]14C)C(=O)O[C@@]35C` [PHYSALIN J], the EC50 in [5] worked out at 17 µg/mL (≈ 32.3 µM).

For `C[C@@]12C[C@H]3OC(=O)[C@@H]1CO[C@@]14O[C@]5([C@H]2C1=O)[C@@](O)(CC[C@H]1[C@H]4C[C@@H](O)[C@@]2(O)CC=CC(=O)[C@]12C)C(=O)O[C@@]35C` [PHYSALIN D], the EC50 is 1.3 µg/mL (≈ 2.39 µM) in assay [2]; 1.2 µg/mL (≈ 2.2 µM) in assay [3]; 7 µg/mL (≈ 12.9 µM) in [4]; 1.4 µg/mL (≈ 2.57 µM) in [5]; 1.6 µg/mL (≈ 2.94 µM) in assay [6]; 1.2 µg/mL (≈ 2.2 µM) in assay [7]. The figures for the EC50 in assay [8] and in [9] were 1.6 µg/mL (≈ 2.94 µM) and 0.4 µg/mL (≈ 0.735 µM), respectively.
